Results reported in ChEMBL document CHEMBL4007421, “Discovery and Preclinical Characterization of 3-((4-(4-Chlorophenyl)-7-fluoroquinoline-3-yl)sulfonyl)benzonitrile, a Novel Non-acetylenic Metabotropic Glutamate Receptor 5 (mGluR5) Negative Allosteric Modulator for Psychiatric Indications” (J Med Chem, 2017).
pIC50, pKi: −log10 of the molar value. The source made the active and inactive calls. The calls are words filed in the database; no cut-off is given here.

Key:
[1] = AUC in male Crl:CD(SD) rat at 4.5 mg/kg, po; type: ADME, organism-based; settings: in vivo
[2] = Plasma concentration in Wistar rat at 1 mg/kg, po after 75 mins; type: ADME, organism-based
Method in brief: (§1)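 Plasma levels taken right after the Vogel test (~75 min after oral dose) following single oral doses in lipid-based formulations; data pooled from four experiments; mean±SD.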

[3] = Cmax in fasted female beagle dog at 1 mg/kg, po; type: ADME, organism-based, Canis lupus familiaris; parameters: dose 1 mg/kg, route oral; settings: in vivo
[4] = test system: Rattus norvegicus; assay: Therapeutic index, ratio of MED for effect on spatial learning performance in po dosed Wistar rat by Morris water maze test to MED for anxiolytic activity in Wistar rat by Vogel punished drinking conflict test
Method in brief: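 Index is the Morris water maze minimum effective dose (oral, given 1 h before the first daily trial, 4 days of 3 trials) divided by the Vogel punished drinking minimum effective dose.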

[5] = test system: Rattus norvegicus; assay: Anxiolytic activity in po dosed Wistar rat assessed as increase in water drinking time during punished period administered as suspension by Vogel punished drinking conflict test; type: functional; settings: read-out: MED
Method in brief: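 Vogel punished-drinking test in rats, single i.p. or p.o. dose as suspension in 5% Tween 80; plasma sampled ~45 min after i.p. or ~75 min after p.o. dosing.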

[6] = Clearance in female Crl:CD(SD) rat at 0.5 mg/kg, iv; type: ADME, organism-based; settings: in vivo
[7] = Terminal elimination half life in male Crl:CD(SD) rat at 0.5 mg/kg, iv; type: ADME, organism-based; settings: in vivo, read-out: beta t1/2 (converted)
Method in brief: (§2)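 Single-dose PK: i.v. and oral dosing in Crl:CD(SD) rats and beagle dogs, plus a pilot oral nasogastric study in Cynomolgus monkeys using a Type IV lipid formulation. Rat i.v. vehicle was 80% cosolvent. Monkeys were fasted from 2 h before until 2 h after dosing, n=3 per sex. Rats also received [14C]-labelled compound orally at 50 mg/kg, with total radioactivity followed. Parameters are means; monkey values are medians.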

[8] = Terminal elimination half life in fasted male beagle dog at 1 mg/kg, po; type: ADME, organism-based, Canis lupus familiaris; settings: in vivo, read-out: beta t1/2 (converted); method in brief: as §2
[9] = test system: Rattus norvegicus; assay: Anxiolytic activity in Wistar rat assessed as increase in water drinking time during punished period at 10 mg/kg, po qd for 19 days by Vogel punished drinking conflict test; type: functional, organism-based
Method in brief: (§3)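 Vogel punished-drinking test in rats after 24 h water deprivation, with 60 s unpunished drinking; oral 10 mg/kg given once daily for 19 days, vehicle group dosed only on Day 19 as first-dose control; plasma sampled right after test; n=10 per group; ANOVA with Duncan post-hoc.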

[10] = Volume of distribution in male beagle dog at 0.5 mg/kg, iv administered as infusion; type: ADME, organism-based, Canis lupus familiaris; settings: in vivo; method in brief: as §2
[11] = Tmax in female Crl:CD(SD) rat at 4.5 mg/kg, po; type: ADME, organism-based; settings: in vivo; method in brief: as §2
[12] = Plasma concentration in Wistar rat at 0.5 mg/kg, po after 75 mins; type: ADME, organism-based; method in brief: as §1
[13] = molecular target: Metabotropic glutamate receptor 5 (Rattus norvegicus, UniProt P31424); assay: Negative allosteric modulation of mGluR5 in E17 Sprague-Dawley rat primary neuronal cultures assessed as reduction of DHPG-induced cytosolic Ca2+ influx after 10 to 20 mins by fluo-4/AM-dye based fluorometric analysis; type: functional
[14] = Clearance in male beagle dog at 0.5 mg/kg, iv administered as infusion; type: ADME, organism-based, Canis lupus familiaris; settings: in vivo
[15] = molecular target: Metabotropic glutamate receptor 1 (Rattus norvegicus) (UniProt P23385); assay: Negative allosteric modulation of mGluR1 in newborn Sprague-Dawley rat cerebelli assessed as reduction of DHPG-induced cytosolic Ca2+ influx after 10 to 20 mins by fluo-4/AM-dye based fluorometric analysis; type: functional
[16] = test system: MDR1; assay: Apparent inward permeability in MDCK2-MDR1 cells; type: ADME, cell-based, Canis lupus familiaris; settings: dog, MDCK-MDR1
[17] = Plasma concentration in po dosed Wistar rat dosed 1 hr prior to first daily trial by Morris water maze test; type: ADME, organism-based
[18] = Clearance in female beagle dog at 0.5 mg/kg, iv administered as infusion; type: ADME, organism-based, Canis lupus familiaris; settings: in vivo
[19] = AUC in male beagle dog at 0.5 mg/kg, iv administered as infusion; type: ADME, organism-based, Canis lupus familiaris; settings: in vivo
[20] = Plasma concentration in Wistar rat at 10 mg/kg, po qd measured after first dosing during Vogel punished drinking conflict test; type: ADME, organism-based; method in brief: as §3
[21] = Cmax in fasted male beagle dog at 1 mg/kg, po; type: ADME, organism-based, Canis lupus familiaris; parameters: dose 1 mg/kg, route oral; settings: in vivo
[22] = molecular target: T1, Metabotropic glutamate receptor 5 (Homo sapiens, UniProt P41594); assay: Displacement of [3H]M-MPEP from mGluR5 in male human post mortem parietal cortical tissue after 30 mins by scintillation counting method
[23] = AUC in fasted female beagle dog at 1 mg/kg, po; type: ADME, organism-based, Canis lupus familiaris; settings: in vivo
[24] = molecular target: T1, Metabotropic glutamate receptor 5; assay: Displacement of [3H]M-MPEP from mGluR5 in female human post mortem parietal cortical tissue after 30 mins by scintillation counting method
[25] = test system: Rattus norvegicus; assay: Anxiolytic activity in Wistar rat assessed as increase in water drinking time during punished period at 10 mg/kg, po qd measured after first dosing by Vogel punished drinking conflict test; type: functional, organism-based; method in brief: as §3
[26] = test system: Rattus norvegicus; assay: (§4) Toxicity in po dosed Harlan-Wistar rat assessed as decrease in spontaneous locomotor activity photocell-based activity monitor test; type: organism-based; settings: in vivo
Method in brief: (§5)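 Male Wistar rats were given 0, 10, 30 or 50 mg/kg p.o. Spontaneous locomotor activity (ambulatory movement) was recorded in a photocell-based activity monitor.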

[27] = as §4; type: organism-based; settings: Harlan-Wistar, in vivo; method in brief: as §5
[28] = Clearance in male Crl:CD(SD) rat at 0.5 mg/kg, iv; type: ADME, organism-based; settings: in vivo
[29] = molecular target: Cytochrome P450 2D6 (Homo sapiens, UniProt P10635); assay: Inhibition of CYP2D6 in human liver microsomes; type: ADME
[30] = test system: Rattus norvegicus; assay: Therapeutic index, ratio of plasma concentration causing effect on spatial learning performance in po dosed Wistar rat by Morris water maze test to plasma concentration causing anxiolytic activity in Wistar rat by Vogel punished drinking conflict test
Method in brief: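 Index is the plasma level in rats at 30 mg/kg p.o. in the Morris water maze (sampled after the last trial on Day 4) divided by the plasma level at the Vogel minimum effective dose. Vogel plasma was sampled right after the test.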

[31] = AUC in female Crl:CD(SD) rat at 4.5 mg/kg, po; type: ADME, organism-based; settings: in vivo
[32] = Plasma concentration in Wistar rat at 10 mg/kg, po qd for 19 days during Vogel punished drinking conflict test; type: ADME, organism-based; method in brief: as §3
[33] = Tmax in male Crl:CD(SD) rat at 4.5 mg/kg, po; type: ADME, organism-based; settings: in vivo; method in brief: as §2
[34] = test system: MDR1; assay: Ratio of apparent outward permeability to apparent inward permeability in MDCK2-MDR1 cells; type: ADME, cell-based, Canis lupus familiaris; settings: dog, MDCK-MDR1
Method in brief: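 MDCKII-MDR1 cell monolayers used as an in vitro surrogate of brain penetration. Transport was measured in both the inward and outward directions, and an apparent permeability (Papp) was calculated for each. The directional ratio (PDR) is Papp outward divided by Papp inward.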

[35] = Plasma concentration in ip dosed Wistar rat at anxiolytic MED administered as suspension after 45 mins during Vogel punished drinking conflict test; type: ADME, organism-based
Method in brief: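 Vehicle was a suspension containing 5% Tween 80, given i.p. at the Vogel minimum effective dose. Plasma was sampled about 45 min after dosing, right after the Vogel punished drinking test.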

[36] = test system: Rattus norvegicus; assay: Toxicity in po dosed Harlan-Wistar rat assessed as effect on ambulatory movement at 10 to 30 mg/kg, po by photocell-based activity monitor test; type: organism-based; settings: in vivo; method in brief: as §5

T1 sequence (P41594 whole entry): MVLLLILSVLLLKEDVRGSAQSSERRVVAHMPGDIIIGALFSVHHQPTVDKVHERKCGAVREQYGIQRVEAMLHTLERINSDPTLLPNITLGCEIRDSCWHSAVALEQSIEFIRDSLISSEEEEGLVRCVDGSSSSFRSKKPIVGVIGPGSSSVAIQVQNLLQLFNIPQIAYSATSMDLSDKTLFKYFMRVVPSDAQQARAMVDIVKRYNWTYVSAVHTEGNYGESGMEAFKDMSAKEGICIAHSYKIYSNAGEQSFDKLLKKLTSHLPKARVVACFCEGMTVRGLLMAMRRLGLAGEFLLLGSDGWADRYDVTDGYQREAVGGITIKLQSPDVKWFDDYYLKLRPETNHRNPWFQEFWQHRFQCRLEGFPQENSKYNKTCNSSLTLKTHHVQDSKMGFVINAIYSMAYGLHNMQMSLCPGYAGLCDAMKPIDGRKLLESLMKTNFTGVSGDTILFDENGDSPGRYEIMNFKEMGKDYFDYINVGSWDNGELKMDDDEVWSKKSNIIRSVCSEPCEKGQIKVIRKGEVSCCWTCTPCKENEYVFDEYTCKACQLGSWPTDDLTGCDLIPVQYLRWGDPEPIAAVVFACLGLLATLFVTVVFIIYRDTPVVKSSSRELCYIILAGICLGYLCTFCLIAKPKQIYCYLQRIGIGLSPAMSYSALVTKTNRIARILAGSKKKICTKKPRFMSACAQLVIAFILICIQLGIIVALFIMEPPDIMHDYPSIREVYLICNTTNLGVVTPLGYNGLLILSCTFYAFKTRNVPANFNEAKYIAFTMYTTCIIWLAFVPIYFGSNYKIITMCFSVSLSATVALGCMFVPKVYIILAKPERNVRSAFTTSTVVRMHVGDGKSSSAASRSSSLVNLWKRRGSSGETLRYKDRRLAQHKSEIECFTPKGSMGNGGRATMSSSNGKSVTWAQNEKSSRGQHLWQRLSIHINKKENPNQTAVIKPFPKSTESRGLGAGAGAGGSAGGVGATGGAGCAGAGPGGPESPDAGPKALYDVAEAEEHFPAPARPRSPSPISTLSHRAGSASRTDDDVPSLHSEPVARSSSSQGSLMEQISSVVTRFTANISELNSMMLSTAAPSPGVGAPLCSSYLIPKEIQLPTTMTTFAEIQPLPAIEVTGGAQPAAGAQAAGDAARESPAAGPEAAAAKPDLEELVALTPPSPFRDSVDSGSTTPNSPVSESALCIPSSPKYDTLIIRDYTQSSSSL
Sequence of Cytochrome P450 2D6 (P10635 whole entry): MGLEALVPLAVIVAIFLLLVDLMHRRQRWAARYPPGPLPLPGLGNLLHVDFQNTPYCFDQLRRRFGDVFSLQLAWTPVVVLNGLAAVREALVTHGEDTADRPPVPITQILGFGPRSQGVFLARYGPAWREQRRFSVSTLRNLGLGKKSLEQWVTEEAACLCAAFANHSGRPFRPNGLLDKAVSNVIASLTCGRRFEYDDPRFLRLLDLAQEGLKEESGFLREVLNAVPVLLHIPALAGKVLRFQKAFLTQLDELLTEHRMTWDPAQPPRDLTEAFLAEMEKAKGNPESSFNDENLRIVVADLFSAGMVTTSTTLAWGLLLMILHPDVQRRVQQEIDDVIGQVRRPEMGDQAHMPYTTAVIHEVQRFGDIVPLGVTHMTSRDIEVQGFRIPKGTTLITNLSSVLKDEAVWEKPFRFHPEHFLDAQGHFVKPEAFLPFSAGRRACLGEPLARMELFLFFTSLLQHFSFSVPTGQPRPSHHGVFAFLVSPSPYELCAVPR
Sequence of Metabotropic glutamate receptor 5 (Rattus norvegicus, UniProt P31424) (P31424 whole entry, the tested form may be a part): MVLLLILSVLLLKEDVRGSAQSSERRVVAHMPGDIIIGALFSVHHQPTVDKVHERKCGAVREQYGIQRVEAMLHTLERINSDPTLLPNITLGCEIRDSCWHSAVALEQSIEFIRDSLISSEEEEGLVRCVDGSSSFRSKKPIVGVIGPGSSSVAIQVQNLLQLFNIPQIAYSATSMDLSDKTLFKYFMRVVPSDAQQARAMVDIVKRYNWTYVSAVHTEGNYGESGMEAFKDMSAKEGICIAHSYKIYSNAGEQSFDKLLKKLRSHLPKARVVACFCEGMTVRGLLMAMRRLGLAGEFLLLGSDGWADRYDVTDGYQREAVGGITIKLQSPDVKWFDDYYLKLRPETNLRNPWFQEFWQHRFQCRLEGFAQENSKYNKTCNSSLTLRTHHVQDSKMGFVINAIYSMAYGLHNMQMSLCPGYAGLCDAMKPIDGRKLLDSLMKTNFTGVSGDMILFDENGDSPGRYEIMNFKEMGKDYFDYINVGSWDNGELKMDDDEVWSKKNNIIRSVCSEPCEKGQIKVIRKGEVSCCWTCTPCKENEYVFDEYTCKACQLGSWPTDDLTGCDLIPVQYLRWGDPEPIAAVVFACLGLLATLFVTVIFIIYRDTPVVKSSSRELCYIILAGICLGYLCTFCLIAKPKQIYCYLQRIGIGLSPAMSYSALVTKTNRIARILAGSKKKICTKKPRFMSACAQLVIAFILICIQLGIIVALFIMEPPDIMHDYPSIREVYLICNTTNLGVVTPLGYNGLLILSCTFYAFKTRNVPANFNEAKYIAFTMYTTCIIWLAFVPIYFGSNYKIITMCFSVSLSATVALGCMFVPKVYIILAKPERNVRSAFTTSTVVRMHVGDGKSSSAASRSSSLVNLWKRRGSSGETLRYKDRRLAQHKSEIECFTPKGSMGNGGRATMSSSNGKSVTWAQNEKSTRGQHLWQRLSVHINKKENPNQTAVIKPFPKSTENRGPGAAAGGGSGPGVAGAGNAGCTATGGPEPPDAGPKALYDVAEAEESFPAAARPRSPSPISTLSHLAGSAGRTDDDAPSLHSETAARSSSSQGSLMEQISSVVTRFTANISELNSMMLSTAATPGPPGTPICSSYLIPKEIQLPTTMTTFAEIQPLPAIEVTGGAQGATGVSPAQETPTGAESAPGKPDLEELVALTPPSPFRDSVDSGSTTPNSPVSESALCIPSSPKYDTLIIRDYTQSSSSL
Sequence of Metabotropic glutamate receptor 1 (Rattus norvegicus) (P23385 19-1199 limits assumed): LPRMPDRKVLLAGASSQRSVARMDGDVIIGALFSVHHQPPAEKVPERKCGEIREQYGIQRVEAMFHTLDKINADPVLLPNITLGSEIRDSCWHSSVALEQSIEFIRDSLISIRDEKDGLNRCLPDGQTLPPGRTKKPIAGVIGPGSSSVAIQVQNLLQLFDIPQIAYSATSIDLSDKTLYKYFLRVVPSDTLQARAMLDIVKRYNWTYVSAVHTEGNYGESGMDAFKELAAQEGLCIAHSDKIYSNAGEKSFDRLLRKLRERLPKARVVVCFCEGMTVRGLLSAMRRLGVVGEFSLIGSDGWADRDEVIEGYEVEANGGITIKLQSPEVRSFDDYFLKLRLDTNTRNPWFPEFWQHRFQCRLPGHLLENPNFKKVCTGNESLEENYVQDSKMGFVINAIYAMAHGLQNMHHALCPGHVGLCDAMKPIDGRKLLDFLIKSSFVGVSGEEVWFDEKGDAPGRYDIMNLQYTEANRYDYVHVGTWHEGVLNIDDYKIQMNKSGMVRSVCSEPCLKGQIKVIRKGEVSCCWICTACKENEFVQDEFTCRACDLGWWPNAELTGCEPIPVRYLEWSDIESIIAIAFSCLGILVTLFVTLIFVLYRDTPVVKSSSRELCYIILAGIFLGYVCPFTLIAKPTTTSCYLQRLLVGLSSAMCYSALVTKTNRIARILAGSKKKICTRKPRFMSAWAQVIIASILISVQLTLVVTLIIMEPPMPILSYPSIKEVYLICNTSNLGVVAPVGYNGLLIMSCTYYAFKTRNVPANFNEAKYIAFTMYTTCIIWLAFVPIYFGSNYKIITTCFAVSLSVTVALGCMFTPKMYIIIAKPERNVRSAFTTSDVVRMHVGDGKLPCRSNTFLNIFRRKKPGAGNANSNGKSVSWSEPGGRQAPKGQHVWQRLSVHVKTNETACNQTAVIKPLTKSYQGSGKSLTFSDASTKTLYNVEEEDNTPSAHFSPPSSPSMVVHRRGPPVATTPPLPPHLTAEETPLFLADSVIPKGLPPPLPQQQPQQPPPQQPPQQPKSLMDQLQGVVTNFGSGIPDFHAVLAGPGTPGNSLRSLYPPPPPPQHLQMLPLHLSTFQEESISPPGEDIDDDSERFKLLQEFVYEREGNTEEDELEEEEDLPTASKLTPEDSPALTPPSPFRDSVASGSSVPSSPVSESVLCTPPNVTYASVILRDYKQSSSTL

AUC [1]: 2.19 µM·h
concentration at 1.25 h [2]: 99 nM
Cmax [3]: 551 nM
clearance [6]: 14.3 mL/min/kg
half-life [7]: 5.13 h
half-life [8]: 12.8 h
Vd [10]: 8.6 L/kg
Tmax [11]: 0.75 h
concentration at 1.25 h [12]: 34.8 nM
pIC50 [13]: 7.72
clearance [14]: 6.43 mL/min/kg
Activity [15]: Active
Papp [16]: 11.5 ×10⁻⁶ cm/s
concentration at 1 h [17]: 986 nM
clearance [18]: 9.22 mL/min/kg
AUC [19]: 3.07 µM·h
concentration at 1 day [20]: 787 nM
Cmax [21]: 492 nM
pKi [22]: 7.97
AUC [23]: 1.68 µM·h
pKi [24]: 7.92
clearance [28]: 27.9 mL/min/kg
pIC50 [29]: < 5.00
AUC [31]: 7.3 µM·h
concentration at 456 h [32]: 513 nM
Tmax [33]: 0.75 h
efflux ratio [34]: 0.74
concentration at 0.75 h [35]: 51.1 nM
SMILES: N#Cc1cccc(S(=O)(=O)c2cnc3cc(F)ccc3c2-c2ccc(Cl)cc2)c1
TI [4]: >30
minimal effective dose [5]: 0.5 mg/kg
Activity [9]: Active
Activity [25]: Active
Activity [26]: Dose-dependent effect
ED50 [26]: 50 mg/kg
NOAEL [27]: 30 mg/kg
TI [30]: 28.3
Activity [36]: Non-Toxic
